In ChEMBL document CHEMBL4402513, “Bio-Inspired Dual-Selective BCL-2/c-MYC G-Quadruplex Binders: Design, Synthesis, and Anticancer Activity of Drug-like Imidazo[2,1-i]purine Derivatives” (J Med Chem, 2020):
The source made the active and inactive calls. No cut-off for these calls is given here.

Legend:
Jurkat [1] = test: Down regulation of c-MYC mRNA expression in human Jurkat cells at 25 uM measured after 24 hrs by RT-qPCR analysis relative to control; format: functional
Summary of the method: (§1)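 Jurkat cells were treated 24 h at 25 µM, and total RNA was extracted with TRI Reagent. 0.5 µg RNA was reverse transcribed with MMLV RT and random primers (22 °C 10 min, 42 °C 60 min). SYBR qPCR ran 40 cycles (95/59/72 °C) in duplicate with GAPDH as reference. Relative expression was calculated by the […] method from at least three independent experiments.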

Jurkat [2] = test: Cytotoxicity against human Jurkat cells assessed as cell viability at 50 uM measured after 48 hrs by combined MTT and trypan blue staining based cell counting assay relative to control; format: functional; conditions: read-out: Activity
Summary of the method: (§2)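 Cells were seeded at 10^4/well (HDF 10^3), grown 24 h, then treated 48 h at 5–100 µM in 0.5% v/v DMSO. Read-outs were MTT (1 h, 37 °C, absorbance 550 nm; Jurkat handled by centrifugation) combined with trypan blue live/dead counting into a survival index versus untreated cells. IC50 came from nonlinear regression, n = 6 per experiment ×3 (n = 18), mean ± SEM.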

Quadruplex DNA [3] = test: Binding affinity to synthetic BCL2 G4 quadruplex DNA up to 5:1 compound/DNA ratio by 1H-NMR analysis; format: nucleic-acid assay
Summary of the method: (§3)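 1H NMR titration of G4 DNA at 0.2 mM in H2O/D2O 9:1 containing 5 mM KH2PO4, 20 mM KCl, 0.2 mM EDTA (pH 7.0), with DPFGSE water suppression. Ligand aliquots from 20 mM deutero-DMSO stock were added in the tube up to 5:1 ligand/G4. Imino and aromatic proton shifts were monitored.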

[4] = Binding affinity to synthetic Cy5-fluorescently labeled 20-mer hairpin duplex DNA by microscale thermophoresis method
Summary of the method: (§4)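 MST with Cy5-labelled oligonucleotides annealed at 1 µM in 5 mM KH2PO4/20 mM KCl (pH 7.0), then diluted in the same buffer with 0.1% Tween. DNA was held at 40 nM. Ligand was serially diluted 1:2 from a 4 mM DMSO stock and mixed 1:1 with DNA, giving 5% final DMSO. Kd was derived from thermophoresis binding curves.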

Quadruplex DNA [5] = test: Binding affinity to human Cy5-fluorescently labeled telomeric 23 G4 quadruplex DNA by microscale thermophoresis method; format: nucleic-acid assay; summary of the method: as §4
Quadruplex DNA [6] = test: Binding affinity to synthetic c-MYC G4 quadruplex DNA up to 5:1 compound/DNA ratio by 1H-NMR analysis; format: nucleic-acid assay; summary of the method: as §3
HaCaT = test: Cytotoxicity against human HaCaT cells assessed as reduction in cell viability measured after 48 hrs by combined MTT assay; format: cell-based; summary of the method: as §2
Quadruplex DNA [7] = test: Binding affinity to synthetic Cy5-fluorescently labeled BCL2 G4 quadruplex DNA by microscale thermophoresis method; format: nucleic-acid assay; summary of the method: as §4
[8] = Binding affinity to synthetic 20-mer hairpin duplex DNA assessed as change in melting temperature at 10 molar equiv to DNA measured after 10 mins by circular dichroism melting analysis
Summary of the method: (§5)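 CD melting of folded DNA (G4 10 µM, duplex 15 µM) in 20 mM KCl, 5 mM KH2PO4 (pH 7.0), without and with 10 molar equivalents of ligand. Tm was taken from curve fitting, and ΔTm = Tm(DNA+ligand) − Tm(DNA). Runs were done in triplicate and averaged.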

Jurkat [9] = test: Induction of apoptosis in human Jurkat cells assessed as early apoptotic cells at 25 uM measured after 48 hrs by Annexin V-FITC/propidium iodide staining based flow cytometry (reference value: 0.3%); format: functional
Jurkat [10] = test: Down regulation of BCL2 expression in human Jurkat cells at 25 uM measured after 24 hrs by Western blot analysis relative to control; format: functional
Summary of the method: (§6)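 Jurkat cells treated 24 h at 25 µM were lysed in 50 mM Hepes pH 7.4, 50 mM NaCl, 1% Triton with protease inhibitors. Protein was quantified by Bradford and run on 10% SDS-PAGE to nitrocellulose. Blots were probed with anti-Bcl-2, anti-c-Myc and anti-β-actin and detected by ECL. Densitometry was normalised to β-actin and expressed as % of control; three independent experiments.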

Quadruplex DNA [11] = test: Binding affinity to synthetic BCL2 G4 quadruplex DNA assessed as change in melting temperature at 10 molar equiv to DNA measured after 10 mins by circular dichroism melting analysis; format: nucleic-acid assay; summary of the method: as §5
Quadruplex DNA [12] = test: Binding affinity to synthetic c-KIT1 G4 quadruplex DNA assessed as change in melting temperature at 10 molar equiv to DNA measured after 10 mins by circular dichroism melting analysis; format: nucleic-acid assay; summary of the method: as §5
Jurkat [13] = test: Cytotoxicity against human Jurkat cells assessed as reduction in cell viability measured after 48 hrs by combined MTT and trypan blue staining based cell counting assay; format: functional; summary of the method: as §2
HCT-116 = test: Cytotoxicity against human HCT116 cells assessed as reduction in cell viability measured after 48 hrs by combined MTT assay; format: functional, cell-based; conditions: HCT-116, 48 h; summary of the method: as §2
Quadruplex DNA [14] = test: Binding affinity to synthetic c-MYC G4 quadruplex DNA assessed as change in melting temperature at 10 molar equiv to DNA measured after 10 mins by circular dichroism melting analysis; format: nucleic-acid assay; summary of the method: as §5
Jurkat [15] = test: Down regulation of BCL2 mRNA expression in human Jurkat cells at 25 uM measured after 24 hrs by RT-qPCR analysis relative to control; format: functional; summary of the method: as §1
Jurkat [16] = test: Induction of apoptosis in human Jurkat cells assessed as viable cells at 25 uM measured after 48 hrs by Annexin V-FITC/propidium iodide staining based flow cytometry (reference value: 97%); format: functional; conditions: read-out: Activity
Quadruplex DNA [17] = test: Binding affinity to human telomeric 23 G4 quadruplex DNA assessed as change in melting temperature at 10 molar equiv to DNA measured after 10 mins by circular dichroism melting analysis; format: nucleic-acid assay; summary of the method: as §5
Quadruplex DNA [18] = test: Binding affinity to synthetic Cy5-fluorescently labeled c-MYC G4 quadruplex DNA by microscale thermophoresis method; format: nucleic-acid assay; summary of the method: as §4
MCF7 = test: Cytotoxicity against human MCF7 cells assessed as reduction in cell viability measured after 48 hrs by combined MTT assay; format: functional, cell-based; conditions: MCF7, 48 h; summary of the method: as §2
Quadruplex DNA [19] = test: Binding affinity to synthetic Cy5-fluorescently labeled c-KIT1 G4 quadruplex DNA by microscale thermophoresis method; format: nucleic-acid assay; summary of the method: as §4
Jurkat [20] = test: Down regulation of c-MYC expression in human Jurkat cells at 25 uM measured after 24 hrs by Western blot analysis relative to control; format: functional; summary of the method: as §6
A-375 = test: Cytotoxicity against human A375 cells assessed as reduction in cell viability measured after 48 hrs by combined MTT assay; format: functional, cell-based; conditions: A-375, 48 h; summary of the method: as §2
NHDF = test: Cytotoxicity against HDF cells assessed as reduction in cell viability measured after 48 hrs by combined MTT assay; format: cell-based; conditions: Homo sapiens; summary of the method: as §2
Jurkat [21] = test: Induction of apoptosis in human Jurkat cells assessed as late apoptotic cells at 25 uM measured after 48 hrs by Annexin V-FITC/propidium iodide staining based flow cytometry (reference value: 1.4%); format: functional

Question: For `CN(C)CCCn1cnc2c1ncn1c(NC(C)(C)C)c(-c3ccc(Cl)cc3)nc21`, which Activity (Jurkat [1]) is on record?
Answer: Its Activity is 66%.

Question: And the viability at 50 µM (Jurkat [2])?
Answer: Its viability at 50 µM is 25%.

Question: And the Activity (Quadruplex DNA [3])?
Answer: The Activity was “Active”.

Question: And the Activity [4]?
Answer: The Activity was “inactive”.

Question: And the Activity (Quadruplex DNA [5])?
Answer: Its Activity is “inactive”.

Question: What about the Activity (Quadruplex DNA [6]) of the same molecule?
Answer: Its Activity is “Active”.

Question: What about the IC50 (HaCaT) of the same molecule?
Answer: Its IC50 is > 100 µM.

Question: And the Kd (Quadruplex DNA [7])?
Answer: Its Kd is 60 µM.

Question: And the ΔTm [8]?
Answer: The ΔTm was -0.5 °C.

Question: What about the Activity (Jurkat [9]) of the same molecule?
Answer: Its Activity is 0.5%.

Question: What about the Activity (Jurkat [10]) of the same molecule?
Answer: Its Activity is 40%.

Question: What about the ΔTm (Quadruplex DNA [11]) of the same molecule?
Answer: Its ΔTm is 6.7 °C.

Question: What about the ΔTm (Quadruplex DNA [12]) of the same molecule?
Answer: Its ΔTm is 2.8 °C.

Question: And the Activity (Jurkat [13])?
Answer: The Activity was “Dose-dependent effect”.

Question: And the IC50 (Jurkat [13])?
Answer: The IC50 was 17 µM.

Question: And the IC50 (HCT-116)?
Answer: The IC50 was > 100 µM.

Question: And the ΔTm (Quadruplex DNA [14])?
Answer: The ΔTm was 12.8 °C.

Question: And the Activity (Jurkat [15])?
Answer: The Activity was 67%.

Question: And the viability at 25 µM (Jurkat [16])?
Answer: Its viability at 25 µM is 0.5%.

Question: And the ΔTm (Quadruplex DNA [17])?
Answer: Its ΔTm is 2.4 °C.

Question: What about the Kd (Quadruplex DNA [18]) of the same molecule?
Answer: Its Kd is 26 µM.

Question: What about the IC50 (MCF7) of the same molecule?
Answer: Its IC50 is > 100 µM.

Question: What about the Kd (Quadruplex DNA [19]) of the same molecule?
Answer: Its Kd is 51 µM.

Question: And the Activity (Jurkat [20])?
Answer: The Activity was 50%.

Question: What about the IC50 (A-375) of the same molecule?
Answer: The IC50 was > 100 µM.

Question: What about the IC50 (NHDF) of the same molecule?
Answer: Its IC50 is 80 µM.

Question: What about the Activity (Jurkat [21]) of the same molecule?
Answer: The Activity was 99%.
